Measured values taken from ChEMBL document CHEMBL3813671, “Unexpected Discovery of Dichloroacetate Derived Adenosine Triphosphate Competitors Targeting Pyruvate Dehydrogenase Kinase To Inhibit Cancer Proliferation” (J Med Chem, 2016).
Calls of active or inactive are those of the source. The rule behind the calls is not given here.

What was measured:
[1] = target: T1, [Pyruvate dehydrogenase (acetyl-transferring)] kinase isozyme 1, mitochondrial (Homo sapiens, UniProt Q15118); assay: Inhibition of PDK1 in human MCF7 cells assessed as increase in ratio of oxygen consumption rate to extracellular acidification rate at 20 uM after 12 hrs; format: cell-based
Procedure, shortened: (§1)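 MCF-7 cells at 2.7×10⁴ cells/well in XF24 plates, attached, then grown 24 h at 37 °C in 5% CO2. Treated 12 h at 5, 10 or 20 µM, rinsed into glycolysis stress-test medium and held 1 h at 37 °C without CO2. OCR, ECAR and PPR then measured on a Seahorse XFe24 analyser. Significance P < 0.05 versus untreated control.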

MCF7 [2] = assay: Induction of apoptosis in human MCF7 assessed as early apoptotic cells at 20 uM after 10 hrs by FITC-annexin V/propidium iodide staining-based flow cytometric analysis (reference value: 2.38%); format: functional
Sus scrofa [3] = species on record: Sus scrofa; assay: Activation of pig heart PDC assessed as production of NADH at 50 uM in absence of ATP
Procedure, shortened: (§2)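 Pig heart PDC (80 µg/ml, carrying intrinsic PDK activity) preincubated 40 min at 37 °C in Mops pH 7.20 buffer with NaF, acetyl-CoA, NADH and DTT. Kinase step 3 min at 37 °C with 55 µM ADP and 100 µM ATP, or no ATP. Stopped with ADP/pyruvate. Residual PDC activity then read as NADH formation at 340 nm, 37 °C, in Tris pH 7.8 with TPP, NAD+, pyruvate and CoA.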

[4] = target: T1, [Pyruvate dehydrogenase (acetyl-transferring)] kinase isozyme 1, mitochondrial; assay: Inhibition of recombinant N-terminal 6xHis-SUMO-tagged human PDK1 (29 to 436 residues) expressed in Escherichia coli BL-21 assessed as suppression of PDC phosphorylation at S293 at 50 uM after 30 mins by Western blot method
MCF7 [5] = assay: Induction of apoptosis in human MCF7 assessed as viable cells at 20 uM after 10 hrs by FITC-annexin V/propidium iodide staining-based flow cytometric analysis (reference value: 93.8%); format: functional; conditions: MCF7, 10 h, read-out: Activity
Sus scrofa [6] = species on record: Sus scrofa; assay: Activation of pig heart PDC assessed as production of NADH at 50 uM in presence of ATP; procedure, shortened: as §2
[7] = target: T1, [Pyruvate dehydrogenase (acetyl-transferring)] kinase isozyme 1, mitochondrial; assay: Inhibition of PDK1 in human MCF7 cells assessed as decrease in extracellular acidification rate at 20 uM after 12 hrs; format: cell-based; procedure, shortened: as §1
MCF7 [8] = assay: Induction of apoptosis in human MCF7 assessed as necrotic cells at 20 uM after 10 hrs by FITC-annexin V/propidium iodide staining-based flow cytometric analysis (reference value: 1.86%); format: functional
[9] = target: T1, [Pyruvate dehydrogenase (acetyl-transferring)] kinase isozyme 1, mitochondrial; assay: Inhibition of recombinant N-terminal 6xHis-SUMO-tagged human PDK1 (29 to 436 residues) expressed in Escherichia coli BL-21 assessed as activation of PDC at 50 uM
[10] = Cytotoxicity against human MCF10A cells assessed as growth inhibition at 10 uM after 72 hrs by MTT assay relative to control; format: cell-based, MCF-10A; conditions: read-out: GI
MCF7 [11] = assay: Cytotoxicity against human MCF7 cells assessed as growth inhibition at 40 uM after 72 hrs by MTT assay relative to control; format: functional, cell-based
MCF7 [12] = assay: Induction of mitochondrial membrane potential depolarization in human MCF7 cells at 60 uM after 12 hrs by TMRM staining-based assay; format: functional, cell-based
A549 [13] = assay: Cytotoxicity against human A549 cells assessed as growth inhibition after 72 hrs by MTT assay; format: functional, cell-based; conditions: A549, 72 h
[14] = Cytotoxicity against human MCF10A cells assessed as growth inhibition at 40 uM after 72 hrs by MTT assay relative to control; format: cell-based, MCF-10A; conditions: read-out: GI
MCF7 [15] = assay: Induction of apoptosis in human MCF7 assessed as late apoptotic cells at 20 uM after 10 hrs by FITC-annexin V/propidium iodide staining-based flow cytometric analysis (reference value: 1.95%); format: functional
[16] = target: T1, [Pyruvate dehydrogenase (acetyl-transferring)] kinase isozyme 1, mitochondrial; assay: Inhibition of PDK1 in human MCF7 cells assessed as decrease in proton production rate at 20 uM after 12 hrs; format: cell-based; procedure, shortened: as §1
A549 [17] = assay: Cytotoxicity against human A549 cells assessed as growth inhibition at 40 uM after 72 hrs by MTT assay relative to control; format: functional, cell-based
[18] = target: T1, [Pyruvate dehydrogenase (acetyl-transferring)] kinase isozyme 1, mitochondrial; assay: Inhibition of PDK1 in human MCF7 cells assessed as decrease in lactate production at 20 uM after 12 hrs
MCF7 [19] = assay: Cytotoxicity against human MCF7 cells assessed as growth inhibition at 40 uM after 72 hrs by IncuCyte Zoom live cells imaging method; format: functional, cell-based
[20] = target: T1, [Pyruvate dehydrogenase (acetyl-transferring)] kinase isozyme 1, mitochondrial; assay: Inhibition of PDK1 in human MCF7 cells assessed as increase in oxygen consumption rate at 20 uM after 12 hrs; format: cell-based; procedure, shortened: as §1
[21] = target: T1, [Pyruvate dehydrogenase (acetyl-transferring)] kinase isozyme 1, mitochondrial; assay: Inhibition of recombinant N-terminal 6xHis-SUMO-tagged human PDK1 (29 to 436 residues) expressed in Escherichia coli BL-21 assessed as phosphorylation of RYHGHSMSDP at 50 uM after 30 mins by Kinase-Glo luminescent assay
MCF7 [22] = assay: Cytotoxicity against human MCF7 cells assessed as growth inhibition after 72 hrs by MTT assay; format: functional, cell-based; conditions: MCF7, 72 h
MCF7 [23] = assay: Reversal of hyperpolarized mitochondrial membrane potential in human MCF7 cells assessed as cells with vital and intact mitochondrial membranes at 20 uM after 12 hrs by JC1 staining-based flow cytometric analysis; format: functional
Procedure, shortened: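 MCF-7 cells treated 12 h (5, 10 or 20 µM), then stained with JC-1. Depolarization read as the ratio of green J-monomer to red J-aggregate fluorescence.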

A549 [24] = assay: Cytotoxicity against human A549 cells assessed as growth inhibition at 40 uM after 72 hrs by IncuCyte Zoom live cells imaging method; format: functional, cell-based
Sus scrofa [25] = species on record: Sus scrofa; assay: Activation of pig heart PDC assessed as production of NADH at 10 mM in presence of ATP
Procedure, shortened: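 Pig PDC with its intrinsic PDKs preincubated 40 min at 37 °C at 80 µg/ml in Mops buffer pH 7.20 with acetyl-CoA, NADH, NaF. Kinase step run 3 min at 37 °C after 2.2-fold dilution into buffer with 55 µM ADP and 100 µM ATP, stopped with ADP/pyruvate. Residual PDC activity read as NADH at 340 nm in Tris pH 7.8 with NAD+, pyruvate, CoA, thiamine pyrophosphate.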

MCF7 [26] = assay: Induction of apoptosis in human MCF7 assessed as early apoptotic cells at 10 mM after 10 hrs by FITC-annexin V/propidium iodide staining-based flow cytometric analysis (reference value: 2.38%); format: functional
[27] = Cytotoxicity against human MCF10A cells assessed as growth inhibition at 10 mM after 72 hrs by MTT assay relative to control; format: cell-based, MCF-10A; conditions: read-out: GI
[28] = target: T1, [Pyruvate dehydrogenase (acetyl-transferring)] kinase isozyme 1, mitochondrial; conditions: MCF7, 10 mM
MCF7 [29] = assay: Induction of apoptosis in human MCF7 assessed as viable cells at 10 mM after 10 hrs by FITC-annexin V/propidium iodide staining-based flow cytometric analysis (reference value: 93.8%); format: functional; conditions: MCF7, 10 h, read-out: Activity
MCF7 [30] = assay: Induction of apoptosis in human MCF7 assessed as late apoptotic cells at 10 mM after 10 hrs by FITC-annexin V/propidium iodide staining-based flow cytometric analysis (reference value: 1.95%); format: functional
[31] = target: T1, [Pyruvate dehydrogenase (acetyl-transferring)] kinase isozyme 1, mitochondrial; conditions: MCF7, 10 mM; remark: listed apart in the source
[32] = Cytotoxicity against human MCF10A cells assessed as growth inhibition at 20 uM after 72 hrs by MTT assay relative to control; format: cell-based, MCF-10A; conditions: read-out: GI
[33] = target: T1, [Pyruvate dehydrogenase (acetyl-transferring)] kinase isozyme 1, mitochondrial; conditions: MCF7, 10 mM; remark: listed apart in the source
MCF7 [34] = assay: Induction of apoptosis in human MCF7 assessed as necrotic cells at 10 mM after 10 hrs by FITC-annexin V/propidium iodide staining-based flow cytometric analysis (reference value: 1.86%); format: functional
[35] = target: T1, [Pyruvate dehydrogenase (acetyl-transferring)] kinase isozyme 1, mitochondrial; conditions: MCF7, 10 mM; remark: listed apart in the source
[36] = target: T1, [Pyruvate dehydrogenase (acetyl-transferring)] kinase isozyme 1, mitochondrial; conditions: MCF7, 10 mM; remark: listed apart in the source
MCF7 [37] = assay: Reversal of hyperpolarized mitochondrial membrane potential in human MCF7 cells assessed as cells with vital and intact mitochondrial membranes at 10 mM after 12 hrs by JC1 staining-based flow cytometric analysis; format: functional
Procedure, shortened: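 MCF-7 treated 12 h, then stained with JC-1. Mitochondrial potential read as the ratio of green J-monomer to red J-aggregate fluorescence, where a higher ratio marks depolarization. P < 0.05 computed against the […] DCA-treated group.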

Structure (SMILES) | inhibition [1] | Activity (MCF7 [2]) | Activity (Sus scrofa [3]) | inhibition [4] | viability at 20 µM (MCF7 [5]) | Activity (Sus scrofa [6]) | inhibition [7] | Activity (MCF7 [8]) | inhibition [9] | inhibition at 72 h, 10 µM [10] | growth inhibition (GI) (MCF7 [11]) | Activity (MCF7 [12]) | IC50 (A549 [13]) | inhibition at 72 h, 40 µM [14] | Activity (MCF7 [15]) | inhibition [16] | growth inhibition (GI) (A549 [17]) | inhibition [18] | IC50 (MCF7 [22]) | Activity (MCF7 [23]) | further results
O=C(Nc1c(Cl)ncnc1Cl)C(Cl)Cl | Active | 4.84% | Active | Active | 80.7% | inactive | Active | 3.91% | Active | 4.91% | Active | Active | 28.4 µM | 42.4% | 10.6% | Active | Active | Active | 19.3 µM | 60.1% | growth inhibition (GI) (MCF7 [19]): Active; inhibition [20]: Active; inhibition [21]: Active
Cc1nc(Cl)c(NC(=O)C(Cl)Cl)c(Cl)n1 | Active | 4.43% | Active | Active | 83% | inactive | Active | 2.7% | Active | 7.57% | Active | Active | 26 µM | 41.6% | 9.87% | Active | Active | Active | 22.9 µM | 68.6% | growth inhibition (GI) (A549 [24]): Active; inhibition [20]: Active; inhibition [21]: Active
O=C([O-])C(Cl)Cl.[Na+] [SODIUM DICHLOROACETATE] |  |  |  |  |  |  |  |  |  |  |  |  | 23600 µM |  |  |  |  |  | 12400 µM | 77.7% | Activity (Sus scrofa [25]): Active; Activity (MCF7 [26]): 3.64%; inhibition at 72 h, 10000 µM [27]: 41.1%; inhibition [28]: Active; viability at 10000 µM (MCF7 [29]): 83.3%; Activity (MCF7 [30]): 9.94%; inhibition [31]: Active; inhibition at 72 h, 20 µM [32]: 3.42%; inhibition [33]: Active; Activity (MCF7 [34]): 3.09%; inhibition [35]: Active; inhibition [36]: Active; Activity (MCF7 [37]): 69%
